Measurements from ChEMBL document CHEMBL4513216, “Probing the Open Global Health Chemical Diversity Library for Multistage-Active Starting Points for Next-Generation Antimalarials” (ACS Infect Dis, 2020).

Test: Toxicity liver stage against HepG2, at 10uM
Assay type: cell-based
Design: test concentration 10 uM, cell line HepG2-A16-CD81EGFP
Conditions: human, HepG2-A16-CD81EGFP cells; read-out: INHIBITION
Outline: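 Uninfected HepG2-A16-CD81EGFP cells, 3 × 10^3 per well, 1536-well, plated on prespotted compound at 10 μM final, parasite-free screening media added to match infected plates; puromycin 10 μM positive, DMSO 0.5% negative; run in parallel with 48 h PbLuc assay at 37 °C, 5% CO2; viability by CellTiter-Glo luminescence, normalized to controls.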

| Structure (SMILES) | cytotoxicity at 10 µM [%] |
| --- | --- |
| CC(=O)Nc1ccc([C@@H](O)[C@H]2COCC(=O)N2CC(C)C)cc1 | -6.6 |
| COc1cccc(CN2CCCCCC2c2cccs2)c1OC (stereo unspecified) | 8.29 |
| Cc1nn2c(NC(=O)CSc3ncccn3)csc2nc1=O | 2.74 |
| CCOC(=O)CC(c1cccc(OC)c1OC)c1c(C)[nH][nH]c1=O (stereo unspecified) | 0.0535 |
| COc1cccc(C2SCC(=O)Nc3ccsc32)c1 (stereo unspecified) | 2.77 |
| CCc1c(C)nn2c(O)cc(C3CCN(C(=O)c4ccn(C)n4)C3)nc12 (stereo unspecified) | 7.92 |
| Cc1ccc(C(C)NC(=O)N2CCN(S(C)(=O)=O)CC2)o1 (stereo unspecified) | 25.3 |
| CN(CC(=O)NCCC#N)C(c1ccccc1)c1ccc(F)cc1 (stereo unspecified) | -4.34 |
| OC1(CNCc2ccc(F)c(C(F)(F)F)c2)CCOC1 (stereo unspecified) | 9.21 |
| COc1ccc(Br)cc1CN(C)C(C)c1nc(C(C)C)no1 (stereo unspecified) | 4.43 |
| Cc1nc(CN2CCC(C(=O)N(C)C3CCC(C)CC3)CC2)cs1 (stereo unspecified) | 2.84 |
| CC(C)Cc1cc(NC(=O)N2CCC(Oc3cccnc3)C2)n(C)n1 (stereo unspecified) | -4.71 |
| CN(CC(=O)Nc1nncs1)CC1CCCN1c1cccnn1 (stereo unspecified) | -13.7 |
| CN(CC(=O)Nc1cc(C(C)(C)C)n[nH]1)S(C)(=O)=O | 5.15 |
| COCCN(CC(C)C)c1cc(C)ncn1 | 1.38 |
| N#Cc1cccc(Cl)c1NCCc1n[nH]c(=O)[nH]1 | 60.1 |
| CCC(CC)C(CNC(=O)Nc1cnn(CCOC)c1)N(C)C (stereo unspecified) | -6.87 |
| Cc1ccc(OCCC(=O)NC2CC(=O)N(C)C2)cc1C (stereo unspecified) | -9.25 |
| Cc1ccc(C)c2c(O)cc(CN3CCC(=O)NCC3C)nc12 (stereo unspecified) | 2.11 |
| CCSc1ncc(CN2CCN(c3ccc(C#N)cc3)C(=O)C2)cn1 | -2.54 |
| COc1cccc(-c2n[nH]c3c2CN(C(=O)C2=C(C)OCCO2)CC3)c1 | 3.28 |
| c1cncc(-n2cnnc2CCCN2CCOCC2)c1 | 1.5 |
| O=C(O)C1(Cc2ccc(F)cc2F)CCCN(Cc2ccncc2)C1 (stereo unspecified) | -2.74 |

| Structure (SMILES) | cytotoxicity at 10 µM [%] |
| --- | --- |
| CCN(c1ccc(C(=O)N2CCCCCC2)cc1)S(=O)(=O)CC | -2.25 |
| CCc1noc(CN2CCN(Cc3cccs3)CC2)n1 | -5.06 |
| Cc1cc(CN(C)C(=O)NC2CCN(C3CC3)CC2)no1 | -3.6 |
| Cc1nc(C2CCCN2CCCS(=O)(=O)c2ccccc2)no1 (stereo unspecified) | -4.42 |
| CCCC(=O)NC(C)c1nnc2n1CCC2 (stereo unspecified) | -0.645 |
| O=C(NCCNc1ccc(C(F)(F)F)cn1)c1ccc(F)cc1Cl | -7.65 |
| CCc1nc(C2CCCN(C(=O)C(C)(C)NS(C)(=O)=O)C2)no1 (stereo unspecified) | -12.1 |
| COc1c(C2CCCN2C(=O)c2ccnc(C)n2)c(C)nn1C (stereo unspecified) | -12 |
| O=C(Cc1ccccn1)N1CCN(C(=O)CC2CCCC2)CC1 | -10.5 |
| Cc1ccc(N2CCCN(C(=O)CCc3nccs3)CC2)nn1 | -7.91 |
| O=C(NCC1CCOC1)c1csc(-c2ccco2)n1 (stereo unspecified) | -6.49 |
| CCNc1cc2c(nn1)CCN(C(=O)c1cccc3c1OCCO3)C2 | -8.42 |
| Cc1ncsc1C(=O)NC1CCN(CC(=O)NCc2ccccc2)CC1 | -4.62 |
| CC(C)c1nn(C)c(N(C)C)c1CNCc1ccc2c(c1)OCO2 | -5.58 |
| CC(=O)N1CCN(Cc2csc(-c3cnn(C)c3)n2)CC1 | -1.78 |
| COCC(=O)NCc1cccc(Br)c1 | -4.2 |
| O=C1N(Cc2ccc(Cl)cc2)CCC12CCCNC2 (stereo unspecified) | -10.8 |
| CCN1CCn2c(C)cnc2C12CCN(C(=O)c1ccco1)CC2 | 4.56 |
| CNC(=O)[C@@]12CCO[C@@H]1CCN(Cc1ccc3c(c1)OCO3)C2 | 1.75 |
| O=C(C1CC(F)(F)C1)N1C[C@@H]2CN(CC3CC3)CCO[C@@H]2C1 | -0.336 |
| O=C1CC[C@@H]2[C@@H](CCN2Cc2ccccn2)N1CC1CC1 | 4.76 |
| Cc1nc(CN2CCO[C@@H]3CN(Cc4nccs4)C[C@@H]3C2)cs1 | 4.8 |
| CS(=O)(=O)N1CCC2(CC1)CN(CC1CC1)CC21CCNC1=O (stereo unspecified) | 1.26 |
